Activity calls are given as the source filed them. The rule behind the calls is not given here.
How the values were obtained:
[1] = biological target: Tyrosine-protein kinase SYK (Homo sapiens, UniProt P43405); experiment: Inhibition of SYK (unknown origin)
[2] = biological target: Vascular endothelial growth factor receptor 3 (Homo sapiens, UniProt P35916); experiment: Inhibition of N-terminal GST-tagged recombinant human Flt4 (800 to end residues) expressed in baculovirus infected Sf21 cells by filter binding assay
[3] = biological target: Tyrosine-protein kinase ABL1 (Homo sapiens, UniProt P00519); experiment: Inhibition of N-terminal His6-tagged recombinant human Abl (27 to end residues) expressed in baculovirus infected Sf21 cells by filter binding assay
[4] = Antiproliferative activity against human SK-ES cells assessed as reduction in cell viability after 72 hrs by CellTiter-Glo assay; assay type: functional, cell-based
Method in brief: (§1)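 Cells seeded in 96-well plates, left overnight at 37°C, then exposed to a range of test concentrations for 72 h. Viability read by CellTiter-Glo luminescence; IC50 from four-parameter curve fit. Lines kept at 37°C, 5% CO2, in recommended growth medium.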

[5] = Toxicity in nu/nu CD-1 mouse xenografted with human COLO 205 cells assessed as reduction in body weight at 30 mg/kg, po administered twice daily for 21 days relative to control; assay type: organism-based; parameters: scale not given: the % may be the effect or the level left; details: in vivo, 504 h, time 21 day
[6] = Inhibition of C-terminal His6-tagged human full length CDK2/N-terminal GST-tagged human full length cyclinA expressed in baculovirus infected Sf21 cells at 0.3 uM by filter binding assay relative to control; details: condition cancer
Method in brief: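 Run in an outsourced profiling panel of 233 kinases. Each kinase was tested with radiometric filter-binding activity assays at a single inhibitor concentration of 0.3 µmol/L. Inhibitor stock was 10 mmol/L in DMSO. Inhibition is reported as percent relative to control.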

[7] = biological target: Serine/threonine-protein kinase PLK3 (Homo sapiens) (UniProt Q9H4B4); experiment: Inhibition of N-terminal His6-tagged recombinant human Plk3 (19 to 301 residues) expressed in baculovirus infected Sf21 cells at 0.3 uM by filter binding assay relative to control
MCF7 = experiment: Induction of cell cycle arrest in human MCF7 cells assessed as effect on sub-2N-DNA content at 0.03 to 10 uM incubated for 24 to 48 hrs by propidium iodide staining based flow cytometric analysis; assay type: functional; details: dose 0.03-10 µM, time lower 24.0 hrs, time upper […]
Method in brief: (§2)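 COLO 205, MCF-7 or NCI-H929 cells seeded in 96-well plates overnight at 37°C, then exposed to DMSO or increasing compound concentrations for 24 or 48 h. Fixed and stained with propidium iodide (Vindelov method), then analysed by flow cytometry for sub-G1, G1, S and G2-M fractions. Experiment repeated twice.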

[8] = biological target: Mitogen-activated protein kinase 1 (Homo sapiens) (UniProt P28482); experiment: Inhibition of N-terminal GST-tagged recombinant human MAPK2 expressed in Escherichia coli at 0.3 uM by filter binding assay relative to control
Method in brief: (§3)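 Outsourced single-concentration screen in a commercial panel of 233 protein kinases, run as radiometric filter-binding activity assays. Test agent was tested at 0.3 or 3 µmol/L, as given in each line, from a 10 mmol/L DMSO stock. Activity is expressed as percent inhibition relative to control.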

[9] = biological target: Fibroblast growth factor receptor 4 (Homo sapiens) (UniProt P22455); experiment: Inhibition of N-terminal His6-tagged recombinant human FGFR4 (442 to 755 residues) expressed in baculovirus infected Sf21 cells at 3 uM by filter binding assay relative to control
[10] = biological target: Serine/threonine-protein kinase DCLK2 (Homo sapiens) (UniProt Q8N568); experiment: Inhibition of N-terminal 6His-tagged recombinant human DCAMKL2 (376 to end residues) expressed in baculovirus infected Sf21 cells at 3 uM by filter binding assay relative to control; method in brief: as §3
[11] = biological target: Vascular endothelial growth factor receptor 2 (Homo sapiens, UniProt P35968); experiment: Inhibition of VEGFR2 (unknown origin)
[12] = biological target: Serine/threonine-protein kinase Sgk1 (Homo sapiens) (UniProt O00141); experiment: Inhibition of human SGK at 3 uM by filter binding assay relative to control
[13] = biological target: Dual specificity mitogen-activated protein kinase kinase 6 (Homo sapiens) (UniProt P52564); experiment: Inhibition of N-terminal maltose binding protein-tagged human MKK6 (4 to end residues) expressed in Escherichia coli at 3 uM by filter binding assay relative to control
NCI-H929 [14] = experiment: Antiproliferative activity against human NCI-H929 cells assessed as reduction in cell viability after 72 hrs by CellTiter-Glo assay; assay type: functional, cell-based; details: NCI-H929, 72 h; method in brief: as §1
[15] = Antiproliferative activity against human SUPM2 cells assessed as reduction in cell viability after 72 hrs by CellTiter-Glo assay; assay type: functional, cell-based; details: SUP-M2, 72 h; method in brief: as §1
[16] = biological target: Glycogen synthase kinase-3 beta (Homo sapiens, UniProt P49841); experiment: Inhibition of GSK3beta (unknown origin)
[17] = biological target: Serine/threonine-protein kinase TBK1 (Homo sapiens) (UniProt Q9UHD2); experiment: Inhibition of N-terminal His6-tagged recombinant full-length human TBK1 expressed in baculovirus infected Sf21 cells at 0.3 uM by filter binding assay relative to control; method in brief: as §3
[18] = biological target: Insulin receptor (Mus musculus) (UniProt P15208); details: CD-1, dose 10-60 mg/kg, route po, time 242.0 min
[19] = Antitumor activity against mouse NIH-3T3/LISN cells implanted in nu/nu CD-1 mouse assessed as reduction in tumor growth at 30 mg/kg, po administered twice daily for 21 days relative to control; assay type: functional; details: 504 h, time 21 day, read-out: TGI
Method in brief: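 Exponentially growing cells implanted s.c. in the right flank of 8–10-wk-old female athymic nu/nu CD-1 mice. At 150–200 mm3, block-randomized by tumor size into groups of eight. Oral dosing once or twice daily for 21 d; vehicle 20% sulfobutylether-β-cyclodextrin, pH 3.5. Calipers twice weekly; volume = length×width²/2. Growth inhibition = 100×[1 − treated growth/vehicle growth].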

COLO 205 = experiment: Induction of cell cycle arrest in human COLO 205 cells assessed as cells accumulation at G2 phase at 1 umol/L incubated for 48 hrs by propidium iodide staining based flow cytometric analysis (reference value: 22%); assay type: functional; details: dose 1 µmol/L, at 1 µM; method in brief: as §2
[20] = biological target: Phosphatidylinositol 4,5-bisphosphate 3-kinase catalytic subunit gamma isoform (Homo sapiens, UniProt P48736); experiment: Inhibition of PI3Kgamma (unknown origin)
[21] = biological target: Mitogen-activated protein kinase 9 (Homo sapiens, UniProt P45984); experiment: Inhibition of JNK2 (unknown origin)
[22] = biological target: Ephrin type-A receptor 5 (Homo sapiens) (UniProt P54756); experiment: Inhibition of N-terminal His6-tagged human EphA5 expressed in baculovirus infected Sf21 cells at 0.3 uM by filter binding assay relative to control; method in brief: as §3
MOLP-8 = experiment: Antiproliferative activity against human MOLP8 cells assessed as reduction in cell viability after 72 hrs by CellTiter-Glo assay; assay type: functional, cell-based; details: MOLP-8, 72 h; method in brief: as §1
NCI-H929 [23] = experiment: Induction of cell cycle arrest in human NCI-H929 cells assessed as cells accumulation at G2 phase at 1 umol/L incubated for 48 hrs by propidium iodide staining based flow cytometric analysis (reference value: 33%); assay type: functional; details: dose 1 µmol/L, at 1 µM; method in brief: as §2

Serine/threonine-protein kinase Sgk1 (Homo sapiens), sequence (O00141 whole entry): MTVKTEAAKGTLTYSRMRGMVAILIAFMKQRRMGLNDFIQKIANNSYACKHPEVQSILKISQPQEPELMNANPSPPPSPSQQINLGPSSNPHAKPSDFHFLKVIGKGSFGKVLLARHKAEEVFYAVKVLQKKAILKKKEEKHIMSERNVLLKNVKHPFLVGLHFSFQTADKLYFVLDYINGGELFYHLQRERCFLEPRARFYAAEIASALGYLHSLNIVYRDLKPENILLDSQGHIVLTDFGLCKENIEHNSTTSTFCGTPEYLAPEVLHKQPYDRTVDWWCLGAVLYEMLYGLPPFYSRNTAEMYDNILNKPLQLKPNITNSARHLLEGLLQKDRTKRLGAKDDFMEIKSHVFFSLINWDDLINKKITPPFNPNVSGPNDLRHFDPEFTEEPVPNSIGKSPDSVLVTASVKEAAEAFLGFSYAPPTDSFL
Insulin receptor (Mus musculus), sequence (P15208 28-748 limits assumed): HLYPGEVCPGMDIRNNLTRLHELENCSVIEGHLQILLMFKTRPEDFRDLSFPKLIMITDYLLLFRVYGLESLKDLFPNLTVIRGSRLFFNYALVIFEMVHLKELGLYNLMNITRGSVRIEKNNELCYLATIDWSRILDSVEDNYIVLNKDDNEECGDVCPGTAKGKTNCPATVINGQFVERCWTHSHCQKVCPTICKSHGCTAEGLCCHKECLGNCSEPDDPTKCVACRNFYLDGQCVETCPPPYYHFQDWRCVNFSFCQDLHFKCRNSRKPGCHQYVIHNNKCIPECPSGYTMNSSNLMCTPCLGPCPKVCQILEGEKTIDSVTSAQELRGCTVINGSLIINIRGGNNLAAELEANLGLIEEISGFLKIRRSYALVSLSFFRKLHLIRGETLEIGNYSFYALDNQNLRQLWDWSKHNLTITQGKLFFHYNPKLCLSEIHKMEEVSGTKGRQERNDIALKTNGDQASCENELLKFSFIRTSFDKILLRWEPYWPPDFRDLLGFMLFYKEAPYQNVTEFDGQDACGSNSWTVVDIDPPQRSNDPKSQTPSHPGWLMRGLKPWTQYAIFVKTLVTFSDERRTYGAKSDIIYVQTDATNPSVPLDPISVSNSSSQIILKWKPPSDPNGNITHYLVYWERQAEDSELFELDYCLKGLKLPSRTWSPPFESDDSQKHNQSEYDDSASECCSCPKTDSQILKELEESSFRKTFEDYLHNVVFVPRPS
Insulin receptor (Mus musculus), sequence (P15208 753-1372 limits assumed): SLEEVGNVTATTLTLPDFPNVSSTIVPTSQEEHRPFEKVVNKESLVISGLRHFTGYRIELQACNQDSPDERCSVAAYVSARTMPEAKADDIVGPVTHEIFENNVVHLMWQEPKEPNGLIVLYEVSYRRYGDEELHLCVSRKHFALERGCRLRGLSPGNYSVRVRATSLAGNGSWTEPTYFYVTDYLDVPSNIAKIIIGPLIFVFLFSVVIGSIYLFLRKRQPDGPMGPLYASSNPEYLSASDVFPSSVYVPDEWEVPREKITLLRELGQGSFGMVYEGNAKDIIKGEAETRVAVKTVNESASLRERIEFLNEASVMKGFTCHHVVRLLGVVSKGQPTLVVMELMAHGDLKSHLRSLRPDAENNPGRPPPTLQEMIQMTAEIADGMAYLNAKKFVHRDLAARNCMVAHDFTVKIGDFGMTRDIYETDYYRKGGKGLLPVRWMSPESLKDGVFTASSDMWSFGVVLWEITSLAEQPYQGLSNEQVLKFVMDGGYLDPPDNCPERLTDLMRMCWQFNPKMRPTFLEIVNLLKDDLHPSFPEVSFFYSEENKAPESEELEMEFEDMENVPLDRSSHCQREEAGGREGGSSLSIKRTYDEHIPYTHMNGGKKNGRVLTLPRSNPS
Fibroblast growth factor receptor 4 (Homo sapiens), sequence (P22455 22-802 limits assumed): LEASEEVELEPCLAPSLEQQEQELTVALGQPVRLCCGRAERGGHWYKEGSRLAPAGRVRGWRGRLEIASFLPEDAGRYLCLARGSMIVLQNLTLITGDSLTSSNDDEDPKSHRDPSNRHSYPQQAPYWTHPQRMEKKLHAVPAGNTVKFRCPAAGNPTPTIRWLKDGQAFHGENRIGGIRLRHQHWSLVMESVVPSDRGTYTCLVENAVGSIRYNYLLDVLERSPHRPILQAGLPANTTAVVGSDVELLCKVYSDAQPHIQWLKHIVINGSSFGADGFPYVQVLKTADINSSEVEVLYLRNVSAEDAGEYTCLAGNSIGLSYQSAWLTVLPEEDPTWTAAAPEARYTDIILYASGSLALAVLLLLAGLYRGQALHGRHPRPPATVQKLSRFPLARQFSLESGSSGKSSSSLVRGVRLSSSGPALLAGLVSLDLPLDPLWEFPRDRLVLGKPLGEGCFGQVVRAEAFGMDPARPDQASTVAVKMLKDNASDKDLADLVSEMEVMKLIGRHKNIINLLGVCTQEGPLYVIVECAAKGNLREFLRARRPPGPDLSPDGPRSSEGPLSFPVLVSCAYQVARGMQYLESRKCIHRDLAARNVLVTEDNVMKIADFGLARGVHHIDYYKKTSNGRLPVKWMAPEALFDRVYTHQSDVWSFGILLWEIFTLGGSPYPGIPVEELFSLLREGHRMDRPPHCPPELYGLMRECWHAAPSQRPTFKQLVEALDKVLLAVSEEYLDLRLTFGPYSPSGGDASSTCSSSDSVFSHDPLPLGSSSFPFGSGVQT
Glycogen synthase kinase-3 beta, sequence (P49841 whole entry): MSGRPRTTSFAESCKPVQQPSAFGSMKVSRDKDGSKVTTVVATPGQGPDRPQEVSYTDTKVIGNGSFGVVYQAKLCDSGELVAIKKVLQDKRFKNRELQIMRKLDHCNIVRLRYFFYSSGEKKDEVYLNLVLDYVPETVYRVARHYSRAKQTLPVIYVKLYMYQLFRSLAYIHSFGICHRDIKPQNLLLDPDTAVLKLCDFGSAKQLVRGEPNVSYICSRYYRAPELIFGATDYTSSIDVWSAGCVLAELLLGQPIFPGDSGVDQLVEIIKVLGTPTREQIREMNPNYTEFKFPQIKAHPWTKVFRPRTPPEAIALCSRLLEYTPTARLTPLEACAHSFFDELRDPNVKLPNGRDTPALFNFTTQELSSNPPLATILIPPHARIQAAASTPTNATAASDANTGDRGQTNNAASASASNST
Mitogen-activated protein kinase 9, sequence (P45984 whole entry): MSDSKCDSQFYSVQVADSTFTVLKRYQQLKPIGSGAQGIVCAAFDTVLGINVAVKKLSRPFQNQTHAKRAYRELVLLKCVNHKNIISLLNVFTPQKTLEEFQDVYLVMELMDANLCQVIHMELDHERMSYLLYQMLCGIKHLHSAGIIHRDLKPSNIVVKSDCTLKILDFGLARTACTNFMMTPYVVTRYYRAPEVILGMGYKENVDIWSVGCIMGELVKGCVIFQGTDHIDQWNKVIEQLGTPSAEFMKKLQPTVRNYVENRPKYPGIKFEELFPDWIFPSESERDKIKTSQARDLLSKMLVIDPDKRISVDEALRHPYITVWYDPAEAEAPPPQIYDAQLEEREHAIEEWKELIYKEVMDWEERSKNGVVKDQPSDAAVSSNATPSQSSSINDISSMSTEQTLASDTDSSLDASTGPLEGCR
Vascular endothelial growth factor receptor 2, sequence (P35968 whole entry): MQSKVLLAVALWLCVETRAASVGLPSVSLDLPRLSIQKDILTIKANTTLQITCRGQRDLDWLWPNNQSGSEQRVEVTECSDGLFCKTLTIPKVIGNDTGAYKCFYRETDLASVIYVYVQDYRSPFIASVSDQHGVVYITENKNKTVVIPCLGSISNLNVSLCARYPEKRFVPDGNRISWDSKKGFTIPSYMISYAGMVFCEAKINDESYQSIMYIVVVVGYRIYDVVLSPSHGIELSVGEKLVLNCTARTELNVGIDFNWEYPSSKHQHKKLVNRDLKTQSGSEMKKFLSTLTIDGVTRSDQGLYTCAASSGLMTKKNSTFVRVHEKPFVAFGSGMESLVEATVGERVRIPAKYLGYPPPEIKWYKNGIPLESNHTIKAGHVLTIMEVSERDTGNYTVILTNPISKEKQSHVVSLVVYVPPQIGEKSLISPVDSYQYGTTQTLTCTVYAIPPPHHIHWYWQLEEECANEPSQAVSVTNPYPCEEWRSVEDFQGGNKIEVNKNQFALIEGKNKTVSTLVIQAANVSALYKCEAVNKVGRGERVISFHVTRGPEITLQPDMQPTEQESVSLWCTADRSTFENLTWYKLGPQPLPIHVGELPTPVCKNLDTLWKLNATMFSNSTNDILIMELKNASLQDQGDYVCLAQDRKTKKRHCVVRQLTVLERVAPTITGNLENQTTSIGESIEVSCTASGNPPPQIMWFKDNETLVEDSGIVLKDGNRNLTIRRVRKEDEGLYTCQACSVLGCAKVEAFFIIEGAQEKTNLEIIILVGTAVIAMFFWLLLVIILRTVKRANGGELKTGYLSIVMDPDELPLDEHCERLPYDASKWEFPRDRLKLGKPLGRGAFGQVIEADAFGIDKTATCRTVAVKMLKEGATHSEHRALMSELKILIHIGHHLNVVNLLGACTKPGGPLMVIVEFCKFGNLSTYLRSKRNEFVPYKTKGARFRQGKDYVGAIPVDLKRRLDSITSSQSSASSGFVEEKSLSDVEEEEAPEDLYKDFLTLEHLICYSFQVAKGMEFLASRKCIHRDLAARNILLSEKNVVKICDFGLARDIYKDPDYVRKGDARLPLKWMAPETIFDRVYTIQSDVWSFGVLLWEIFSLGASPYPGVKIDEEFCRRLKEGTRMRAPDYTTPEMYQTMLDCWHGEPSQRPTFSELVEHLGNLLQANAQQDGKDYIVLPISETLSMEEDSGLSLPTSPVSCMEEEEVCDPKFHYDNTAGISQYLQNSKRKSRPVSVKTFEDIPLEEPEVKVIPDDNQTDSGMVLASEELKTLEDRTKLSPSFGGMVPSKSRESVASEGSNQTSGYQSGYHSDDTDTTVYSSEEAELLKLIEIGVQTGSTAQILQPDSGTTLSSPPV

## CCc1cc(Nc2nccc(-c3c(-c4ccc(OC)c(C(=O)Nc5c(F)cccc5F)c4)nc4ccccn34)n2)c(OC)cc1N1CCC(N2CCN(S(C)(=O)=O)CC2)CC1
[1]
  IC50: 3.2 µM
[2]
  IC50: 0.159 µM
[3]
  IC50: 4.75 µM
[4]
  IC50: 0.061 µM
[5]
  Activity: > 20%
[6]
  inhibition at 0.3 µM: 2%
[7]
  inhibition: -10%
MCF7
  Activity: inactive
[8]
  inhibition: -10%
[9]
  inhibition: 29%
[10]
  inhibition: 0%
[11]
  IC50: 3.2 µM
[12]
  inhibition: 1%
[13]
  inhibition: 0%
NCI-H929 [14]
  IC50: 0.081 µM
[15]
  IC50: > 30 µM
[16]
  IC50: > 25 µM
[17]
  inhibition: 18%
[18]
  inhibition: inactive
[19]
  inhibition in vivo at 30 mg/kg: 98%
COLO 205
  Activity: 12%
[20]
  IC50: > 10 µM
[21]
  IC50: > 10 µM
[22]
  inhibition: 11%
MOLP-8
  IC50: 0.096 µM
NCI-H929 [23]
  Activity: 8%
